Measurements from ChEMBL document CHEMBL1154122, “A comprehensive study of Sansalvamide A derivatives: The structure-activity relationships of 78 derivatives in two pancreatic cancer cell lines” (2009).
Square brackets hold non-standard residues; d marks the D form. Peptide text beside a SMILES is read from it. * marks the point of attachment. dNMeF = CN[C@H](Cc1ccccc1)C(=O)O; NMeL = CN[C@@H](CC(C)C)C(=O)O; dNMeL = CN[C@H](CC(C)C)C(=O)O; Cbz = O=C(OCc1ccccc1)*

Assays:
[1] = Cytotoxicity against human PL45 cells after 56 hrs by [3H]thymidine uptake assay; assay type: functional
Procedure, shortened: (§1)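 Cells seeded at 2000–2500/well in DMEM with L-glutamine, 10% FBS and 1% penicillin-streptomycin. […] After 56 h, 3H-thymidine was added for 16 h more (72 h total), then cells were harvested and counted (CPM). Inhibition = 1 − CPM treated/DMSO; IC50 taken from curves, mean and SEM.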

[2] = system: BXPC-3; assay: Cytotoxicity against human BxPC3 cells after 56 hrs by [3H]thymidine uptake assay; assay type: functional; procedure, shortened: as §1

Row | SMILES | growth inhibition (GI) [1] | growth inhibition (GI) [2]
1 | CC(C)C[C@@H]1NC(=O)[C@H](Cc2ccccc2)NC(=O)[C@H](CC(C)C)NC(=O)[C@H](C(C)C)NC(=O)[C@H](CC(C)C)NC1=O | 25% | 42%
2 | CC(C)C[C@@H]1NC(=O)[C@H](Cc2ccccc2)NC(=O)[C@H](CC(C)C)NC(=O)[C@H](C(C)C)N(C)C(=O)[C@H](CC(C)C)NC1=O | 20% | 28%
3 | CC(C)C[C@@H]1NC(=O)[C@H](Cc2ccccc2)NC(=O)[C@@H](CC(C)C)NC(=O)[C@@H](C(C)C)NC(=O)[C@H](CC(C)C)NC1=O | 41% | 33%
4 | CC(C)C[C@@H]1NC(=O)[C@H](CC(C)C)NC(=O)[C@@H](Cc2ccccc2)NC(=O)[C@@H](CC(C)C)NC(=O)[C@@H](C(C)C)NC1=O | 44% | 42%
5 | CC(C)C[C@@H]1NC(=O)[C@H](CC(C)C)N(C)C(=O)[C@H](Cc2ccccc2)NC(=O)[C@H](CC(C)C)N(C)C(=O)[C@H](C(C)C)NC1=O | 38% | 9%
6 | CC(C)C[C@@H]1NC(=O)[C@H](C(C)C)NC(=O)[C@H](CC(C)C)NC(=O)[C@H](CC(C)C)N(C)C(=O)[C@H](Cc2ccccc2)NC1=O | 44% | 47%
7 | CC(C)C[C@@H]1NC(=O)[C@H](Cc2ccccc2)NC(=O)[C@@H](Cc2ccccc2)N(C)C(=O)[C@H](C(C)C)NC(=O)[C@H](CC(C)C)NC1=O | 51% | 35%
8 | CC(C)C[C@@H]1NC(=O)[C@H](Cc2ccccc2)NC(=O)[C@@H](Cc2ccccc2)NC(=O)[C@H](C(C)C)NC(=O)[C@H](CC(C)C)NC1=O | 39% | 55%
9 | CC(C)C[C@@H]1NC(=O)[C@H](Cc2ccccc2)NC(=O)[C@H](CC(C)C)NC(=O)[C@@H](C(C)C)NC(=O)[C@H](CC(C)C)NC1=O | 45% | 22%
10 | CC(C)C[C@@H]1NC(=O)[C@H](C(C)C)NC(=O)[C@H](CC(C)C)NC(=O)[C@@H](CC(C)C)N(C)C(=O)[C@H](Cc2ccccc2)NC1=O | 49% | 43%
11 | CC(C)C[C@@H]1NC(=O)[C@H](CC(C)C)NC(=O)[C@@H](Cc2ccccc2)NC(=O)[C@H](CC(C)C)NC(=O)[C@H](C(C)C)NC1=O | 22% | 55%
12 | CC(C)C[C@@H]1NC(=O)[C@H](C(C)C)NC(=O)[C@H](CC(C)C)NC(=O)[C@@H](CC(C)C)NC(=O)[C@H](Cc2ccccc2)NC1=O | 29% | 29%
13 | CC(C)C[C@@H]1NC(=O)[C@H](Cc2ccccc2)NC(=O)[C@@H](CC(C)C)NC(=O)[C@H](C(C)C)NC(=O)[C@H](CC(C)C)NC1=O | 41% | 34%
14 | CC(C)C[C@@H]1NC(=O)[C@@H](CC(C)C)NC(=O)[C@H](Cc2ccccc2)NC(=O)[C@H](CC(C)C)NC(=O)[C@@H](C(C)C)NC1=O | 32% | 30%
15 | CC(C)C[C@H]1NC(=O)[C@@H](Cc2ccccc2)NC(=O)[C@@H](CC(C)C)NC(=O)[C@@H](C(C)C)NC(=O)[C@@H](CC(C)C)NC1=O | 17% | 30%
16 | CC(C)C[C@@H]1C(=O)N[C@H](CC(C)C)C(=O)N[C@H](C(C)C)C(=O)N[C@H](CC(C)C)C(=O)N[C@H](Cc2ccccc2)C(=O)N1C | 43% | 33%
17 | CC(C)C[C@H]1NC(=O)[C@@H](Cc2ccccc2)NC(=O)[C@@H](CC(C)C)NC(=O)[C@@H](C(C)C)N(C)C(=O)[C@@H](CC(C)C)NC1=O | 6% | 31%
18 | CC(C)C[C@@H]1NC(=O)[C@H](Cc2ccccc2)NC(=O)[C@H](CC(C)C)NC(=O)[C@H](C(C)C)NC(=O)[C@@H](CC(C)C)NC1=O | 0% | 0%
19 | CC(C)C[C@@H]1NC(=O)[C@H](C(C)C)NC(=O)[C@@H](CC(C)C)NC(=O)[C@@H](CC(C)C)NC(=O)[C@H](Cc2ccccc2)NC1=O | 14% | 0%
20 | CC(C)C[C@@H]1NC(=O)[C@@H](C(C)C)N(C)C(=O)[C@H](CC(C)C)NC(=O)[C@@H](CC(C)C)NC(=O)[C@H](Cc2ccccc2)NC1=O | 21% | 35%
21 | CC(C)C[C@@H]1NC(=O)[C@H](Cc2ccccc2)NC(=O)[C@H](CC(C)C)NC(=O)[C@@H](C(C)C)N(C)C(=O)[C@H](CC(C)C)NC1=O | 29% | 34%
22 | CC(C)C[C@@H]1NC(=O)[C@H](C(C)C)N(C)C(=O)[C@H](CC(C)C)NC(=O)[C@@H](Cc2ccccc2)NC(=O)[C@H](Cc2ccccc2)NC1=O | 21% | 3%

Row | SMILES | growth inhibition (GI) [1] | growth inhibition (GI) [2]
23 | CC(C)C[C@@H]1NC(=O)[C@@H](CC(C)C)N(C)C(=O)[C@H](Cc2ccccc2)NC(=O)[C@H](CC(C)C)NC(=O)[C@@H](C(C)C)NC1=O | 26% | 38%
24 | CC(C)C[C@@H]1NC(=O)[C@H](C(C)C)N(C)C(=O)[C@@H](CC(C)C)NC(=O)[C@@H](Cc2ccccc2)NC(=O)[C@@H](Cc2ccccc2)NC1=O | 15% | 6%
25 | CC(C)[C@@H]1NC(=O)[C@H](CC2CCCCC2)NC(=O)[C@H](COCc2ccccc2)NC(=O)[C@H](Cc2ccccc2)NC(=O)[C@@H](Cc2ccccc2)N(C)C1=O | 40% | 44%
26 | CC(C)C[C@@H]1NC(=O)[C@H](Cc2ccccc2)NC(=O)[C@@H](Cc2ccccc2)N(C)C(=O)[C@@H](C(C)C)NC(=O)[C@H](CC(C)C)NC1=O | 55% | 4%
27 | CC(C)C[C@@H]1NC(=O)[C@H](CC(C)C)NC(=O)[C@@H](Cc2ccccc2)NC(=O)[C@H](CC(C)C)NC(=O)[C@@H](C(C)C)NC1=O | 41% | 7%
28 | CC(C)C[C@@H]1NC(=O)[C@@H](Cc2ccccc2)NC(=O)[C@H](CC(C)C)NC(=O)[C@@H](C(C)C)N(C)C(=O)[C@H](CC(C)C)NC1=O | 36% | 31%
29 | CC(C)C[C@@H]1NC(=O)[C@H](Cc2ccccc2)NC(=O)[C@H](CC(C)C)NC(=O)[C@@H](C(C)C)NC(=O)[C@@H](CC(C)C)NC1=O | 14% | 12%
30 | CC(C)C[C@@H]1NC(=O)[C@H](Cc2ccccc2)NC(=O)[C@@H](Cc2ccccc2)N(C)C(=O)[C@H](C(C)C)NC(=O)[C@H](CC2CCCCC2)NC1=O | 44% | 21%
31 | CC(C)C[C@@H]1C(=O)N[C@H](CC(C)C)C(=O)N[C@H](C(C)C)C(=O)N(C)[C@H](CC(C)C)C(=O)N[C@H](Cc2ccccc2)C(=O)N1C | 6% | 33%
32 | CC(C)C[C@@H]1NC(=O)[C@H](C(C)C)N(C)C(=O)[C@@H](CCCCNC(=O)OCc2ccccc2)NC(=O)[C@@H](Cc2ccccc2)NC(=O)[C@H](Cc2ccccc2)NC1=O | 65% | 55%
33 | CC(C)C[C@@H]1NC(=O)[C@H](C(C)C)N(C)C(=O)[C@@H](CCCCN)NC(=O)[C@@H](Cc2ccccc2)NC(=O)[C@H](Cc2ccccc2)NC1=O | 5% | 8%
34 | CC(C)[C@H]1NC(=O)[C@H](CC2CCCCC2)NC(=O)[C@H](COCc2ccccc2)NC(=O)[C@H](Cc2ccccc2)NC(=O)[C@@H](Cc2ccccc2)N(C)C1=O | 70% | 80%
35 | CC(C)C[C@@H]1NC(=O)[C@H](COCc2ccccc2)NC(=O)[C@@H](Cc2ccccc2)NC(=O)[C@@H](CC(C)C)NC(=O)[C@@H](C(C)C)NC1=O | 30% | 43%
36 | CC(C)C[C@@H]1NC(=O)[C@H](C)NC(=O)[C@H](CC(C)C)NC(=O)[C@H](CC(C)C)NC(=O)[C@H](Cc2ccccc2)NC1=O (cyclo(ALFLL)) | 18% | 20%
37 | CC(C)C[C@@H]1NC(=O)[C@H](Cc2ccccc2)NC(=O)[C@H](CC(C)C)NC(=O)[C@H](C(C)C)NC(=O)[C@H](CCCCNC(=O)OCc2ccccc2)NC1=O (cyclo(FLK(Cbz)VL)) | 0% | 8%
38 | CC(C)C[C@@H]1NC(=O)[C@H](Cc2ccccc2)NC(=O)[C@@H](Cc2ccccc2)N(C)C(=O)[C@H](C(C)C)NC(=O)[C@H](CCCCNC(=O)OCc2ccccc2)NC1=O (cyclo(FLK(Cbz)V[dNMeF])) | 44% | 0%
39 | CC(C)C[C@@H]1NC(=O)[C@H](Cc2ccccc2)NC(=O)[C@H](CC(C)C)NC(=O)[C@@H](C(C)C)NC(=O)[C@H](CCCCNC(=O)OCc2ccccc2)NC1=O (cyclo(FLK(Cbz)[dV]L)) | 0% | 29%
40 | CC(C)C[C@@H]1NC(=O)[C@H](Cc2ccccc2)NC(=O)[C@H](CC(C)C)NC(=O)[C@H](C(C)C)NC(=O)[C@H](CCCCN)NC1=O (cyclo(FLKVL)) | 0% | 8%
41 | CC(C)C[C@@H]1NC(=O)[C@H](Cc2ccccc2)NC(=O)[C@@H](Cc2ccccc2)N(C)C(=O)[C@H](C(C)C)NC(=O)[C@H](CCCCN)NC1=O (cyclo(FLKV[dNMeF])) | 26% | 30%
42 | CC(C)C[C@@H]1NC(=O)[C@H](Cc2ccccc2)NC(=O)[C@H](CC(C)C)NC(=O)[C@@H](C(C)C)NC(=O)[C@H](CCCCN)NC1=O (cyclo(FLK[dV]L)) | 23% | 24%
43 | CC(C)C[C@@H]1NC(=O)[C@H](Cc2ccccc2)NC(=O)[C@H](CC(C)C)N(C)C(=O)[C@H](C(C)C)NC(=O)[C@H](CC(C)C)NC1=O (cyclo(FLLV[NMeL])) | 0% | 0%
44 | CC(C)C[C@@H]1NC(=O)[C@H](Cc2ccccc2)NC(=O)[C@@H](CC(C)C)N(C)C(=O)[C@H](C(C)C)NC(=O)[C@H](CC(C)C)NC1=O (cyclo(FLLV[dNMeL])) | 5% | 2%
